# Measurements collected from several papers.
# Lines come from different studies, so protocols differ.
# Phosphatidylserine lipase ABHD16A: Phosphatidylserine lipase ABHD16A (Homo sapiens, UniProt O95870)
SMILES,target,effect on,mode,technique,notes,quantity,value
CCCCCCCCCCCCCC1OC(=O)/C1=C\CCCCCS(N)(=O)=O (stereo not drawn),Phosphatidylserine lipase ABHD16A,enzyme activity,inhibitor,,,IC50,0.5 to 1 µM
CN1CCC[C@H]1c1cccnc1,"Urea transporter 1 (Slc14a1, Rattus norvegicus, UniProt P97689)",transporter uptake,inhibitor,,,IC50,~40 µM
CC(=O)CC(=O)C(=O)O,"4-hydroxy-tetrahydrodipicolinate synthase (dapA, Escherichia coli K-12, UniProt P0A6L2)",enzyme activity,inhibitor,absorbance,,Ki,1400 nM
CC(C)CCC[C@@H](C)[C@H]1CC[C@H]2[C@@H]3C[C@@H](n4cncc4CCN)[C@@]4(O)C[C@@H](O)CC[C@]4(C)[C@H]3CC[C@]12C,"Bifunctional epoxide hydrolase 2 (EPHX2, Homo sapiens, UniProt P34913)",enzyme activity,inhibitor,,,IC50,> 100 µM
Nc1ccn([C@@H]2O[C@H](COP(=O)(O)OP(=O)(O)OP(O)(O)=S)[C@@H](O)[C@H]2O)c(=O)n1,"virB (Shigella flexneri, UniProt P0A247)",binding,,ITC,,Kd,14300 nM
CC(C)[C@@H]1NC(=O)[C@@H]2CCCN2C(=O)[C@H](Cc2ccccc2)NC(=O)CSC[C@@H](C(=O)N[C@@H](Cc2ccc(O)cc2)C(N)=O)NC(=O)[C@H](Cc2c[nH]c3ccccc23)NC(=O)[C@H](CCCCN)NC(=O)[C@H](Cc2ccccc2)N(C)C(=O)[C@H](Cc2ccccc2)NC1=O,"Stimulator of interferon genes protein (STING1, Homo sapiens, UniProt Q86WV6, H232R)",binding,,SPR,,Kd,250 nM
C[C@H]1CCC[C@H](O)CCC/C=C/c2cc(O)cc(O)c2C(=O)O1,"Estrogen receptor beta (ESR2, Homo sapiens, UniProt Q92731)",reporter gene,agonist,luciferase,,EC50,0.44 nM
N=C(N)NCCC[C@H](N)C(=O)O,"Nitric oxide synthase, inducible (Nos2, Mus musculus, UniProt P29477)",cell-free assay,,,,Kd,2600 nM
CC(C)C[C@H](NC(=O)[C@H](Cc1ccccc1)NC(=O)[C@H](Cc1ccc(O)cc1)NC(=O)CNC(=O)[C@H](CCCCN)NC(=O)[C@H](CO)NC(=O)[C@H](CCC(N)=O)NC(=O)CNC(=O)[C@@H](NC(=O)[C@H](CO)NC(=O)[C@@H]1CCCN1C(=O)[C@H](CO)NC(=O)[C@H](CCC(N)=O)NC(=O)[C@H](Cc1ccc(O)cc1)NC(=O)[C@H](CCC(=O)O)NC(=O)[C@H](C)NC(=O)[C@H](CCCCN)NC(=O)[C@@H](N)Cc1ccccc1)C(C)C)C(=O)N[C@@H](Cc1ccccc1)C(=O)N[C@@H](CCCNC(=N)N)C(=O)N1CCC[C@H]1C(=O)N[C@@H](CCCNC(=N)N)C(=O)N[C@@H](CC(N)=O)C(N)=O,"Neuromedin-U receptor 1 (NMUR1, Homo sapiens, UniProt Q9HB89)",inositol phosphate,agonist,,,EC50,0.447 nM
CC(=O)SCCNC(=O)CCNC(=O)[C@H](O)C(C)(C)COP(=O)(O)OP(=O)(O)OC[C@H]1O[C@@H](n2cnc3c(N)ncnc32)[C@H](O)[C@@H]1OP(=O)(O)O,"CAB1 (Saccharomyces cerevisiae, UniProt Q04430)",enzyme activity,inhibitor,,,IC50,> 100 µM
CCCCCCCCCCCCCC1OC(=O)/C1=C\CCCCC(N)=O (stereo not drawn),Phosphatidylserine lipase ABHD16A,cell-free assay,inhibitor,,,IC50,0.2 to 0.5 µM
CCC(C)c1cccc(C(C)CC)c1O (stereo not drawn),"Potassium/sodium hyperpolarization-activated cyclic nucleotide-gated channel 1 (Hcn1, Mus musculus, UniProt O88704)",ion current,,two-electrode voltage clamp,oocytes,IC50,~30 µM
